pIC50: −log10 of the molar value.
Legend:
[1] = system: A498; assay: Growth inhibition of human A498 cells assessed as cell growth at 10 uM after 48 hrs by sulforhodamine B assay; assay type: functional; conditions: A498, 48 h, read-out: Activity
Summary of the method: (§1)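 NCI-60 single-dose screen at 10 µM: cells in RPMI 1640 with 5% FBS, preincubated 24 h, then exposed 48 h at 37 °C. TCA fixation (16% final for suspension cells), SRB staining, absorbance 515 nm. Percent growth relative to time-zero and untreated control plates; negative values indicate cell kill.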

[2] = Growth inhibition of human HCC2998 cells after 48 hrs by sulforhodamine B assay; assay type: functional; conditions: HCC 2998, 48 h
Summary of the method: (§2)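 NCI-60 screen: cells in RPMI 1640 with 5% FBS and 2 mM glutamine, 5000–40,000 cells/well, preincubated 24 h. Five concentrations (10-fold dilutions; 100 to 0.001 µM) applied for 48 h at 37 °C. TCA fixation, SRB stain, absorbance at 515 nm. Time-zero plates included; GI50 where 100×(T−T0)/(C−T0)=50.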

[3] = system: SF-539; assay: Growth inhibition of human SF539 cells assessed as cell growth at 10 uM after 48 hrs by sulforhodamine B assay; assay type: functional; conditions: SF-539, 48 h, read-out: Activity
Summary of the method: (§3)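 Single-dose NCI-60 screen: adherent cells in RPMI 1640 with 5% FBS were exposed to 10 µM for 48 h at 37 °C after a 24 h preincubation. They were fixed in situ with cold TCA (10% final), stained with 0.4% SRB in 1% acetic acid, solubilized in 10 mM Tris base, and read at 515 nm. Percent growth was taken relative to time-zero and control plates.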

[4] = system: UACC-62; assay: Growth inhibition of human UACC62 cells after 48 hrs by sulforhodamine B assay; assay type: functional; conditions: UACC-62, 48 h
Summary of the method: (§4)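 NCI-60 five-dose screen. Cells were grown in RPMI 1640 with 5% FBS and 2 mM L-glutamine, plated at 5000–40,000 cells/well and incubated 24 h before dosing, with T0 plates TCA-fixed. DMSO stocks were diluted to doses of […] and exposed 48 h at 37 °C, 5% CO2. Cells were fixed with cold TCA (final 10%, 60 min, 4 °C), stained with 0.4% SRB in 1% acetic acid for 10 min, solubilized in 10 mM trizma base and read at 515 nm. GI50 is where 100×(T−T0)/(C−T0)=50.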

[5] = system: CCRF-CEM; assay: Growth inhibition of human CCRF-CEM cells after 48 hrs by sulforhodamine B assay; assay type: functional; summary of the method: as §2
[6] = system: HOP-62; assay: Growth inhibition of human HOP62 cells after 48 hrs by sulforhodamine B assay; assay type: functional; conditions: HOP-62, 48 h; summary of the method: as §2
[7] = system: NCI-H226; assay: Growth inhibition of human NCI-H226 cells assessed as cell growth at 10 uM after 48 hrs by sulforhodamine B assay; assay type: functional; conditions: NCI-H226, 48 h, read-out: Activity; summary of the method: as §3
[8] = system: SF-268; assay: Growth inhibition of human SF268 cells after 48 hrs by sulforhodamine B assay; assay type: functional; conditions: SF-268, 48 h
Summary of the method: (§5)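 NCI-60 panel cells grown in RPMI 1640 with 5% FBS and 2 mM L-glutamine, seeded at 5000–40,000 cells/well and preincubated 24 h. Five 10-fold dilutions (0.001–100 µM) from DMSO stocks were added for 48 h at 37 °C. Adherent cells were fixed with cold TCA (10% final) for 60 min at 4 °C, stained with 0.4% SRB, and read at 515 nm. GI50 was set where 100×(T−T0)/(C−T0)=50.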

[9] = system: U-251; assay: Growth inhibition of human U251 cells assessed as cell growth at 10 uM after 48 hrs by sulforhodamine B assay; assay type: functional; conditions: U-251, 48 h, read-out: Activity
Summary of the method: (§6)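 Single-dose NCI-60 test at 10 µM. Cells were grown in RPMI 1640 with 5% FBS and 2 mM L-glutamine, preincubated 24 h, with T0 plates TCA-fixed. Exposure was 48 h at 37 °C, 5% CO2. Cells were fixed with cold TCA (final 10%, 4 °C, 60 min), stained with SRB and read at 515 nm. Percent growth was taken relative to T0 and untreated control; negative values denote cell kill.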

[10] = system: SF-539; assay: Growth inhibition of human SF539 cells after 48 hrs by sulforhodamine B assay; assay type: functional; conditions: SF-539, 48 h; summary of the method: as §5
[11] = system: M14; assay: Growth inhibition of human M14 cells after 48 hrs by sulforhodamine B assay; assay type: functional; conditions: M14, 48 h; summary of the method: as §2
[12] = system: HT-29; assay: Growth inhibition of human HT-29 cells after 48 hrs by sulforhodamine B assay; assay type: functional; conditions: HT-29, 48 h; summary of the method: as §2
[13] = system: A498; assay: Growth inhibition of human A498 cells after 48 hrs by sulforhodamine B assay; assay type: functional; conditions: A498, 48 h; summary of the method: as §2
[14] = system: MDA-MB-231; assay: Growth inhibition of human MDA-MB-231 cells after 48 hrs by sulforhodamine B assay; assay type: functional; conditions: MDA-MB-231, 48 h; summary of the method: as §5
[15] = system: SNB-75; assay: Growth inhibition of human SNB75 cells assessed as cell growth at 10 uM after 48 hrs by sulforhodamine B assay; assay type: functional; conditions: SNB-75, 48 h, read-out: Activity; summary of the method: as §6
[16] = system: MOLT-4; assay: Growth inhibition of human MOLT4 cells assessed as cell growth at 10 uM after 48 hrs by sulforhodamine B assay; assay type: functional; conditions: MOLT-4, 48 h, read-out: Activity
Summary of the method: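 Single 10 µM dose applied to suspension cells in RPMI 1640 with 5% FBS and 2 mM L-glutamine for 48 h at 37 °C. Settled cells were fixed with 80% TCA (16% final), stained with SRB, and read at 515 nm. Percent growth was calculated against time-zero and untreated control optical densities.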

[17] = system: SF-295; assay: Growth inhibition of human SF295 cells assessed as cell growth at 10 uM after 48 hrs by sulforhodamine B assay; assay type: functional; conditions: SF-295, 48 h, read-out: Activity; summary of the method: as §3
[18] = Growth inhibition of human Hs 578T cells assessed as cell growth at 10 uM after 48 hrs by sulforhodamine B assay; assay type: functional; conditions: read-out: Activity; summary of the method: as §1
[19] = system: T47D; assay: Growth inhibition of human T47D cells after 48 hrs by sulforhodamine B assay; assay type: functional; summary of the method: as §4
[20] = system: MDA-MB-231; assay: Antiproliferative activity against human MDA-MB-231 cells by MTT assay; assay type: functional, cell-based
Summary of the method: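 Cells plated at 8 × 10^3/well (MDA-MB-231) or 10^4/well (MCF7) in 96-well plates. Compounds fed in media with 5% FBS (MDA-MB-231) or 1% FBS (MCF7). MTT read-out of viable cells.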

[21] = system: ACHN; assay: Growth inhibition of human ACHN cells after 48 hrs by sulforhodamine B assay; assay type: functional; summary of the method: as §2
[22] = system: MDA-MB-435; assay: Growth inhibition of human MDA-MB-435 cells assessed as cell growth at 10 uM after 48 hrs by sulforhodamine B assay; assay type: functional; conditions: MDA-MB-435, 48 h, read-out: Activity; summary of the method: as §3
[23] = system: PC-3; assay: Growth inhibition of human PC3 cells assessed as cell growth at 10 uM after 48 hrs by sulforhodamine B assay; assay type: functional; conditions: PC-3, 48 h, read-out: Activity; summary of the method: as §3
[24] = system: Malme-3M; assay: Growth inhibition of human MALME-3M cells after 48 hrs by sulforhodamine B assay; assay type: functional; summary of the method: as §5
[25] = system: UACC-257; assay: Growth inhibition of human UACC257 cells after 48 hrs by sulforhodamine B assay; assay type: functional; conditions: UACC-257, 48 h; summary of the method: as §4

CC(C)=CCC/C(C)=C/CC/C(C)=C/CC[C@]1(C)CCc2c3c(cc(C)c2O1)OCN(CCCO)C3
growth at 10 µM [1]: 106% | GI50 [2]: 1740 nM | growth at 10 µM [3]: 74.4% | GI50 [4]: 1810 nM | GI50 [5]: 2590 nM | GI50 [6]: 1780 nM | growth at 10 µM [7]: 98.7% | GI50 [8]: 2040 nM | growth at 10 µM [9]: -83.4% | GI50 [10]: 1930 nM | GI50 [11]: 1920 nM | GI50 [12]: 1780 nM | GI50 [13]: 1460 nM | GI50 [14]: 1630 nM | growth at 10 µM [15]: 33.9% | growth at 10 µM [16]: -20.3% | growth at 10 µM [17]: 74% | growth at 10 µM [18]: -11.8% | GI50 [19]: 2010 nM | pIC50 [20]: < 5.00 | GI50 [21]: 1750 nM | growth at 10 µM [22]: -24% | growth at 10 µM [23]: 50.8% | GI50 [24]: 2100 nM | GI50 [25]: 1790 nM

CC(C)=CCC/C(C)=C/CC/C(C)=C/CC[C@]1(C)CCc2c3c(c(C)c(C)c2O1)OCN(CCCCCCCCO)C3
growth at 10 µM [1]: 117% | GI50 [2]: 2730 nM | growth at 10 µM [3]: 72.6% | GI50 [4]: 2510 nM | GI50 [5]: 3340 nM | GI50 [6]: 2810 nM | growth at 10 µM [7]: 91.6% | GI50 [8]: 2780 nM | growth at 10 µM [9]: 34% | GI50 [10]: 3290 nM | GI50 [11]: 3020 nM | GI50 [12]: 3260 nM | GI50 [13]: 2320 nM | GI50 [14]: 2890 nM | growth at 10 µM [15]: 74.3% | growth at 10 µM [16]: 2.94% | growth at 10 µM [17]: 48.1% | growth at 10 µM [18]: 81.7% | GI50 [19]: 3030 nM | pIC50 [20]: < 4.70 | GI50 [21]: 2620 nM | growth at 10 µM [22]: -21.4% | growth at 10 µM [23]: 26.8% | GI50 [24]: 3140 nM | GI50 [25]: 2960 nM

CC(C)=CCC/C(C)=C/CC/C(C)=C/CC[C@]1(C)CCc2c3c(cc(C)c2O1)OCN(C1CCN(Cc2ccccc2)CC1)C3
growth at 10 µM [1]: 63.2% | GI50 [2]: 626 nM | growth at 10 µM [3]: 80.6% | GI50 [4]: 1480 nM | GI50 [5]: 308 nM | GI50 [6]: 1820 nM | growth at 10 µM [7]: 101% | GI50 [8]: 1670 nM | growth at 10 µM [9]: -66.6% | GI50 [10]: 1830 nM | GI50 [11]: 1890 nM | GI50 [12]: 1840 nM | GI50 [13]: 1310 nM | GI50 [14]: 1630 nM | growth at 10 µM [15]: 62.5% | growth at 10 µM [17]: 93.2% | growth at 10 µM [18]: -6.43% | GI50 [19]: 2180 nM | GI50 [21]: 1880 nM | growth at 10 µM [22]: 3.07% | growth at 10 µM [23]: 33.2% | GI50 [24]: 2130 nM | GI50 [25]: 2240 nM

CC(C)=CCC/C(C)=C/CC/C(C)=C/CC[C@]1(C)CCc2c3c(cc(C)c2O1)OCN(CCCCCCCCO)C3
growth at 10 µM [1]: 117% | GI50 [2]: 583 nM | growth at 10 µM [3]: -94.4% | GI50 [4]: 4790 nM | GI50 [5]: 865 nM | GI50 [6]: 2700 nM | growth at 10 µM [7]: 50.2% | GI50 [8]: 4140 nM | growth at 10 µM [9]: -95.8% | GI50 [10]: 1280 nM | GI50 [11]: 1140 nM | GI50 [12]: 703 nM | GI50 [13]: 4710 nM | GI50 [14]: 1100 nM | growth at 10 µM [15]: -61.4% | growth at 10 µM [16]: -58.6% | growth at 10 µM [17]: -83.8% | growth at 10 µM [18]: 12% | GI50 [19]: 3940 nM | pIC50 [20]: 4.93 | GI50 [21]: 2160 nM | growth at 10 µM [22]: -76.2% | GI50 [24]: 7150 nM | GI50 [25]: 656 nM
